Assay outcomes from PubChem BioAssay.
697 NFkB inh: inhibitors of the PMA/ionomycin-induced NF-kB reporter in 697 B cells; actives 0.33% (n = 330,000); 697 B-cell NF-kB luciferase reporter, 16 h; inhibition, % at 4 µM; in the data active = inhibition above about 35%
NR2E3 ag-1: activates human photoreceptor nuclear receptor NR2E3; Q9Y5X4; GST-NR2E3/biotin-RetCOR TR-FRET, 1536-well; inhibition of corepressor binding, % at 4.78 µM; actives 0.12% (n = 320,000);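 active = percent inhibition above the cutoff of mean plus 3 SD of all tested compounds, set per screening campaign, cut at about 20% in these data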
Target sequence (Q9Y5X4 whole entry, looked up): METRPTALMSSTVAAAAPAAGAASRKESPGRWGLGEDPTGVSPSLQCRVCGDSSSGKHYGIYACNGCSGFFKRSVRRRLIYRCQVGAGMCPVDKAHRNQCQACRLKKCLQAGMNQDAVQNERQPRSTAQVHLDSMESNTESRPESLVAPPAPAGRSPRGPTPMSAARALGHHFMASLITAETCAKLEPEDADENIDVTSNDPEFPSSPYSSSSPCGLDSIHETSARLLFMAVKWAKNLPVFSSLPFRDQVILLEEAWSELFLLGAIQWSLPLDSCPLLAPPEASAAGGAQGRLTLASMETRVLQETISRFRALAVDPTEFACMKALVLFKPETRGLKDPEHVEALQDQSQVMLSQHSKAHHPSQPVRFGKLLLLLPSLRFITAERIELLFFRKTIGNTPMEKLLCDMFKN
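system = GST-tagged NR2E3 plus biotinylated RetCOR corepressor | input = 1.35 nM GST-NR2E3 | also added = 7 nM biotin-RetCOR | schedule = 5 h incubation at 4 °C | measured by = TR-FRET with europium anti-GST and streptavidin-D2, 340 nm excitation | read-out = percent loss of FRET ratio relative to control wells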
NR2E3 ag-2: human photoreceptor-specific nuclear receptor agonism; Q9Y5X4; CHO-S Gal4-NCOR/VP16-NR2E3 two-hybrid, luciferase; inhibition of corepressor binding, % at 3.98 µM; actives 0.35% (n = 360,000); AID 602229;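 active = inhibition above the mean of all tested compounds plus 3 SD, cut at about 70% in these data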;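 also: higher means lower luciferase signal from less NR2E3 corepressor binding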
miR122 inh: blocks miR-122 activity in Huh7 sensor cells | activation (reporter increase), % at 12.5 µM | Huh7 miR-122 Renilla luciferase sensor, 48 h; neutral wells = 0, positive control = 100 | AID 602342 | actives 0.3% (n = 340,000);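 active = mean replicate activation score at least 90 and every replicate individually at or above 90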;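 also: higher luciferase means less miR-122 activity so hits act as miR-122 inhibitors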
Jurkat NFkB inh: inhibitors of the PMA/ionomycin-induced NF-kB reporter in Jurkat cells. PMA/ionomycin-induced NF-kB luciferase reporter, luminescence. inhibition, % at 4 µM. actives 0.53% (n = 330,000); in the data active = inhibition above about 50%
FGF22 binding: shifts melting point of recombinant human FGF22; actives 1.5% (n = 340,000); activity (Tm shift, normalised), % at 9.99 µM; recombinant FGF22 thermal shift, SYPRO orange fluorescence; percent of sucrose octasulfate shift, DMSO zero; AID 651658;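 active = mean Tm shift, scaled 0 neutral to 100 positive control, at about 1.3% or above, every replicate too, limit read from the data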
Target sequence (Q9HCT0 whole entry, looked up): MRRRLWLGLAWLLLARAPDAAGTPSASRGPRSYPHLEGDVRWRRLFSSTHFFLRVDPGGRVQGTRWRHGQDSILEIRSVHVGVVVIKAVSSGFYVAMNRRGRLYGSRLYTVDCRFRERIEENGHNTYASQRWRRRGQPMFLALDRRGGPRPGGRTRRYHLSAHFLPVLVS
NR2E3 ag conf: NR2E3 agonism confirmed in two-hybrid assay. shares compounds with NR2E3 ag-2. CHO-S mammalian two-hybrid NR2E3-NCOR, luciferase luminescence. inhibition, % at 3.98 µM. actives 51% (n = 2,300). AID 624378;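 active = average inhibition above a cutoff equal to the mean inhibition of all tested compounds plus one SD, cut at about 70% in these data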
VP16 counter: counter-screen for NR2E3 agonists: GAL4-VP16 reporter inhibitors | shares compounds with NR2E3 ag-2 | actives 29% (n = 2,300) | inhibition, % at 3.98 µM | AID 624379 | CHO-S GAL4-VP16 luciferase reporter, luminescence;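 active = mean inhibition above a cutoff equal to the average over all tested compounds plus one standard deviation, cut at about 70% in these data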;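 also: luciferase from a UAS reporter driven by GAL4-VP16 transactivation; higher means less reporter light so more repression of VP16 activity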
A number is an active result; n = inactive; x = no result given. In the library only some 2.2% were active in any assay of this set; here they are far more common.

SMILES	697 NFkB inh	NR2E3 ag-1	NR2E3 ag-2	miR122 inh	Jurkat NFkB inh	FGF22 binding	NR2E3 ag conf	VP16 counter
Cc1cccc(C(=O)N[C@H](C(=O)Nc2nnc(C3CC3)s2)C(C)C)c1	n	n	n	n	n	x	x	x
COCCC1CCCCN1C(=O)c1cc(COc2ccc(C)nc2)on1 (centres undefined)	n	n	n	n	n	n	x	x
Cc1ccc(-n2sc3cc(F)ccc3c2=O)c(C)c1	x	x	n	n	x	n	n	n
COc1ccccc1CNc1nc(Nc2ccc(C)cc2C)c2sccc2n1	x	x	n	n	x	n	n	n
COc1cccc(NC(=O)N(C)C[C@H]2Oc3cc(-c4cccc(C(=O)N(C)C)c4)ccc3S(=O)(=O)N([C@H](C)CO)C[C@@H]2C)c1	x	x	x	n	x	n	x	x
CCC(=O)Nc1cc2nn(-c3ccc(C)cc3)nc2cc1C	n	n	n	n	n	n	n	n
Cc1ccc(NC(=O)C2CCN(S(=O)(=O)c3ccc4c(c3)NC(=O)C(C)S4)CC2)cc1Cl (centres undefined)	n	n	105	n	n	n	98	85
O=C(C1CCCC1)N1CCCCN2[C@@H](CO)[C@H](c3ccc(C#CC4(O)CCCC4)cc3)[C@@H]2C1	x	x	x	n	x	n	x	x
CO[C@H]1CN(C)C(=O)c2cc(NS(=O)(=O)c3ccc(Cl)cc3)ccc2OC[C@@H](C)NC[C@H]1C	x	x	x	n	x	n	x	x
Cc1nc2c(C(=O)NCCC(C)C)c[nH]n2c(=O)c1Cc1ccccc1F	n	n	100.5	n	n	x	85.6	n
Cc1ccc(S(=O)(=O)Nc2ccc3cc([N+](=O)[O-])ccc3c2[N+](=O)[O-])cc1	x	x	101	n	x	x	100	91
O=c1[nH][nH]c(-c2ccccc2)c1C=Nc1ccc(OC(F)(F)F)cc1	n	n	n	n	n	n	n	n
CC(C)(C)S(=O)N1Cc2cc(C(=O)NCCCN3CCOCC3)nc(-c3cccc(C#CCC4CCCC4)c3)c2[C@@H]1CCO (some centres undefined)	x	x	x	x	x	n	x	x
O=C(Cc1ccccn1)N[C@@H]1CC[C@H](CC(=O)N2CCCCC2)O[C@H]1CO	x	x	x	x	x	n	x	x
COc1ccc(NC(=O)Nc2cccc3c2O[C@H](CN(C)S(=O)(=O)c2ccc(C)cc2)[C@@H](C)CN([C@H](C)CO)C3=O)cc1	x	x	x	n	x	n	x	x
Nc1nc2ccc(Cl)cc2cc1C(=O)NCCc1ccc(Cl)cc1Cl	x	x	x	x	x	n	x	x
CSc1nc2nc(C)c(C/C=C/c3ccccc3)c(=O)n2[nH]1	n	n	n	n	n	n	x	x
COc1ccc2c3c(n(C)c2c1)[C@@H](CO)N(C)CC31CCN(C(=O)Nc2cccc(F)c2)CC1	x	x	x	x	x	n	x	x
C[C@H](CO)N1C[C@H](C)[C@@H](CN(C)S(=O)(=O)c2cccs2)OCCCC[C@H](C)Oc2ccc(N(C)C)cc2C1=O	x	x	x	n	x	n	x	x
COc1ccccc1S(=O)(=O)N[C@@H]1CC[C@H](CC(=O)NCc2cccc(F)c2)O[C@H]1CO	x	x	x	n	x	n	x	x
O=C(NCCC1CCCCN1S(=O)(=O)c1ccccc1)C(=O)NCc1ccncc1 (centres undefined)	n	n	n	n	n	n	x	x
CC[C@H](C)C(=O)O[C@H]1C[C@@H](C)C=C2C=C[C@H](C)[C@H](CC[C@@H]3C[C@@H](O)CC(=O)O3)[C@H]21	n	n	n	n	n	n	n	n
Cc1nn(Cc2ccc(Cl)c(Cl)c2)c(C)c1NC(=O)c1cc(-c2ccco2)on1	n	n	n	n	n	x	79	n
CO[C@@H]1CN(C)C(=O)c2cc(NC(=O)C3CCOCC3)ccc2OC[C@@H](C)N(CC2CC2)C[C@H]1C	x	x	x	x	x	n	x	x
OC[C@@H]1CN(Cc2ccccc2)C[C@H](n2cnc3c(NCc4ccco4)ncnc32)O1	x	x	n	n	x	n	x	x
SMILES	697 NFkB inh	NR2E3 ag-1	NR2E3 ag-2	miR122 inh	Jurkat NFkB inh	FGF22 binding	NR2E3 ag conf	VP16 counter
CNC[C@@H]1OCCCC[C@H](C)Oc2ccc(NC(=O)Nc3ccc(OC)cc3)cc2C(=O)N([C@@H](C)CO)C[C@@H]1C	x	x	x	n	x	n	x	x
CCCCC[C@@H]1C=C(C(=O)O)[C@H](c2ccc(Cl)c(Cl)c2)N1S(=O)(=O)c1ccc(C)cc1	n	x	81	n	n	n	71	n
Cc1ccc(C)c(S(=O)(=O)Nc2cc3c4c(c2)CCC(=O)N4CCC3)c1	n	n	n	218	n	n	n	n
O=C(N[C@@H]1CC[C@H](CCNC(=O)C2CCOCC2)O[C@@H]1CO)c1ccncc1	x	x	x	x	x	n	x	x
O=C(c1cc(S(=O)(=O)N2CCOCC2)ccc1Cl)N1CCC(Cc2ccccc2)CC1	n	n	n	n	n	n	n	n
Cc1ccc(Nc2nc(NCc3ccccc3)nc3ccsc23)c(C)c1	x	x	n	n	x	n	n	n
C[C@@H]1CN([C@H](C)CO)C(=O)c2cc(C#CC3CCCCC3)cnc2O[C@H]1CN(C)C(=O)c1ccncc1	x	x	x	n	x	n	x	x
CC(O)(c1cccnc1)c1nc(-c2ccc(F)c(Cl)c2)cs1 (centres undefined)	x	x	n	n	x	n	n	n
CCCOc1ccc(CSc2nc3ccccc3[nH]2)cc1	n	n	74.2	n	n	x	73.7	n
C[C@@H]1CN([C@H](C)CO)C(=O)c2cccc(NS(=O)(=O)c3cccs3)c2O[C@@H]1CN(C)CC1CC1	x	x	x	n	x	n	x	x
Cn1cc(CNCc2ccc(OC(F)(F)F)cc2)c(-c2ccc3c(c2)OCCO3)n1	n	n	76	n	n	n	90	79
